How the values were obtained:
Mus musculus [1] = species: Mus musculus; experiment: Effect on putrescine polyamine accumulation in concanavalin A stimulated lymphocytes at 0.02 mM
Mus musculus [2] = species: Mus musculus; experiment: Effect of the addition of stimulated spermine on the intracellular concentration in concanavalin A stimulated lymphocytes in the absence of compound at 48 hours
Mus musculus [3] = species: Mus musculus; experiment: Effect of the addition of stimulated spermidine on the intracellular concentration in concanavalin A stimulated lymphocytes in the presence of spermine (50 uM) at 48 hours
Mus musculus [4] = species: Mus musculus; experiment: Effect on putrescine polyamine accumulation in concanavalin A stimulated lymphocytes at 0.10 mM
Mus musculus [5] = species: Mus musculus; experiment: Effect of the addition of stimulated putrescine on the intracellular concentration in concanavalin A stimulated lymphocytes in the absence of compound at 48 hours
Mus musculus [6] = species: Mus musculus; experiment: Effect of the addition of stimulated spermine on the intracellular concentration in concanavalin A stimulated lymphocytes in the absence of compound at 24 hours
Mus musculus [7] = species: Mus musculus; experiment: Effect of the addition of stimulated spermine (50 uM) on the intracellular concentration in concanavalin A stimulated lymphocytes in the absence of compound at 48 hours
Mus musculus [8] = species: Mus musculus; experiment: Effect on putrescine polyamine accumulation in concanavalin A stimulated lymphocytes at 0.05 mM
Mus musculus [9] = species: Mus musculus; experiment: Effect on putrescine polyamine accumulation in concanavalin A stimulated lymphocytes at 0.20 mM
Mus musculus [10] = species: Mus musculus; experiment: Effect on spermidine polyamine accumulation in concanavalin A stimulated lymphocytes at 0.05 mM
Mus musculus [11] = species: Mus musculus; experiment: Effect of the addition of stimulated spermidine on the intracellular concentration in concanavalin A stimulated lymphocytes in the presence of compound (0.5 mM) at 24 hours
[12] = molecular target: T1, Spermidine synthase (Rattus norvegicus) (UniProt Q99MI5); experiment: Substrate activity for Prostatic spermidine synthase product formation in rat
T1 sequence (whole entry): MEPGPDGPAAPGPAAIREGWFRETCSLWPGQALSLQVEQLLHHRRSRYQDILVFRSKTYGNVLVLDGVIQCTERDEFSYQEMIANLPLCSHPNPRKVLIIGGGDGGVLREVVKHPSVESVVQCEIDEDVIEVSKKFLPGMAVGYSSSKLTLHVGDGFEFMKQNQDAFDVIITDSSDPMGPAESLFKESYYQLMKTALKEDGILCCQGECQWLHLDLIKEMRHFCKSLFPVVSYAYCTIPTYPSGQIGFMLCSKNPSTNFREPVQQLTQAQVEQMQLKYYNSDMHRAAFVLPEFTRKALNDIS
How it was run: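 Substrate test: 0.13 mM S-methyladenosylhomocysteamine or analogue with 0.6 mM [14C]putrescine (spermidine synthase) or [14C]spermidine (spermine synthase). Enzyme was 1.57 mg rat ventral prostate soluble supernatant protein or 0.09 mg enzyme purified 30-fold from bovine brain soluble fraction. Incubated 20 min at 37 °C, stopped with perchloric acid, and labelled polyamines measured by paper electrophoresis.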

[13] = system: Spermine synthase (Rattus norvegicus); experiment: Substrate activity for Prostatic spermine synthase product formation in rat
Mus musculus [14] = species: Mus musculus; experiment: Effect of the addition of stimulated spermidine on the intracellular concentration in concanavalin A stimulated lymphocytes in the absence of compound at 48 hours
Mus musculus [15] = species: Mus musculus; experiment: Effect of the addition of stimulated spermidine on the intracellular concentration in concanavalin A stimulated lymphocytes in the presence of compound (0.5 mM) and spermine (50 uM) at 48 hours
Mus musculus [16] = species: Mus musculus; experiment: Effect on putrescine polyamine accumulation in concanavalin A stimulated lymphocytes at 0.50 mM
[17] = molecular target: T1, Spermidine synthase (Rattus norvegicus); experiment: Substrate activity for the Bovine brain spermidine synthase product formation; details: Bos taurus; target entry is the homologue from another species
Mus musculus [18] = species: Mus musculus; experiment: Effect on spermidine polyamine accumulation in concanavalin A stimulated lymphocytes at 0.02 mM
[19] = system: spermine synthase (Bos taurus); experiment: Compound was tested for its effect on Bovine brain spermine synthase at 0.4 mM
Mus musculus [20] = species: Mus musculus; experiment: Effect on spermidine polyamine accumulation in concanavalin A stimulated lymphocytes at 0.10 mM
[21] = system: spermine synthase (Bos taurus); experiment: Compound was tested for its effect on Bovine brain spermine synthase at 0.1 mM
[22] = system: spermine synthase (Bos taurus); experiment: Compound was tested for its effect on Bovine brain spermine synthase at 0.01 mM
Mus musculus [23] = species: Mus musculus; experiment: Effect of the addition of stimulated spermidine on the intracellular concentration in concanavalin A stimulated lymphocytes in the presence of spermidine (50 uM) at 48 hours
[24] = molecular target: T1, Spermidine synthase (Rattus norvegicus); experiment: Compound was tested for its effect on rat prostatic spermidine synthase at 0.1 mM
How it was run: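 Rat prostate spermidine synthase preparation with 20 μM 14C-S-methyladenosylhomocysteamine and 1 mM putrescine, inhibitor at 0.1 mM. Incubation at 37 °C for 15 min; radiolabelled spermidine formed was measured.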

Mus musculus [25] = species: Mus musculus; experiment: Effect of the addition of stimulated spermidine on the intracellular concentration in concanavalin A stimulated lymphocytes in the presence of compound (0.5 mM) and putrescine (50 uM) at 48 hours
[26] = system: spermine synthase (Rattus norvegicus); experiment: Compound was tested for its effect on rat prostatic spermine synthase at 0.1 mM
[27] = system: spermine synthase (Bos taurus); experiment: Compound was tested for its effect on Bovine brain spermine synthase at 1.0 mM
Mus musculus [28] = species: Mus musculus; experiment: Effect on putrescine polyamine accumulation in concanavalin A stimulated lymphocytes at 0.35 mM
Mus musculus [29] = species: Mus musculus; experiment: Effect of the addition of stimulated spermidine on the intracellular concentration in concanavalin A stimulated lymphocytes in the presence of compound (0.5 mM) at 48 hours
Mus musculus [30] = species: Mus musculus; experiment: Effect of the addition of stimulated spermidine on the intracellular concentration in concanavalin A stimulated lymphocytes in the presence of compound (0.5 mM) and spermidine (50 uM) at 48 hours

CC(N)CC[S+](C)C[C@H]1O[C@@H](n2cnc3c(N)ncnc32)[C@H](O)[C@@H]1O.[I-] (stereo not given in full)
Level (Mus musculus [1]): 17.8 pmol/g DNA
Polyamine (Mus musculus [2]): 59.8 pmol/g
Polyamine (Mus musculus [3]): 38.2 pmol/g
Level (Mus musculus [4]): 8.9 pmol/g DNA
Polyamine (Mus musculus [5]): 13.3 pmol/g
Polyamine (Mus musculus [6]): 38.6 pmol/g
Polyamine (Mus musculus [7]): 98.2 pM/g
Level (Mus musculus [8]): 11 pmol/g DNA
Level (Mus musculus [9]): 6.8 pmol/g DNA
Level (Mus musculus [10]): 39.8 pmol/g DNA
Polyamine (Mus musculus [11]): 17.5 pmol/g
Activity [12]: 56 pmol/min
Activity [13]: 0%
Polyamine (Mus musculus [14]): 90.5 pmol/g
Polyamine (Mus musculus [15]): 20 pM/g
Level (Mus musculus [16]): 3.5 pmol/g DNA
Activity [17]: 25 pmol/min
Level (Mus musculus [18]): 67.3 pmol/g DNA
Activity [19]: 58%
Level (Mus musculus [20]): 38.7 pmol/g DNA
Activity [21]: 88%
Activity [22]: 102%
Polyamine (Mus musculus [23]): 157 pmol/g
Activity [24]: 76%
Polyamine (Mus musculus [25]): 21.7 pmol/g
Activity [26]: 66%
Activity [27]: 23%
Level (Mus musculus [28]): 4.2 pmol/g DNA
Polyamine (Mus musculus [29]): 19.3 pmol/g
Polyamine (Mus musculus [30]): 26.2 pmol/g
